Laboratory results reported in ChEMBL document CHEMBL1148162, “Structures of sesquiterpene polyol esters from Celastrus stephanotiifolius with potential tumor-promotion inhibitor activity” (J Nat Prod, 1993).

Key:
Type in all cases: cell-based
[1] = Cytotoxicity against human Raji cells assessed as cell viability at 1000 molar ratio; details: read-out: Activity
In short: (§1)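 Raji cell viability was recorded in the same TPA-induced EBV-EA assay (TPA 20 ng/ml, 32 pM/ml), with compound at 10, 100, 500 or 1000 mol ratio to TPA. Viability is reported as a percentage.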

Raji [2] = assay: Inhibition of 12-O-tetradecanoylphorbol-13-acetate induced EBV-early antigen activation in human Raji cells assessed as EA activation at 10 molar ratio relative to TPA; design: scale not given: the % may be the effect or the level left; details: human gammaherpesvirus 4
In short: (§2)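 Raji cells stimulated with TPA at 20 ng/ml (32 pM/ml) in the presence of test compound at 10, 100, 500 or 1000 mol ratio to TPA. EBV early antigen activation is reported as a percentage of the TPA-only positive control (100%).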

[3] = Cytotoxicity against human Raji cells assessed as cell viability at 100 molar ratio; details: read-out: Activity; in short: as §1
Raji [4] = assay: Inhibition of 12-O-tetradecanoylphorbol-13-acetate induced EBV-early antigen activation in human Raji cells assessed as EA activation at 100 molar ratio relative to TPA; design: scale not given: the % may be the effect or the level left; details: human gammaherpesvirus 4; in short: as §2
Raji [5] = assay: Inhibition of 12-O-tetradecanoylphorbol-13-acetate induced EBV-early antigen activation in human Raji cells assessed as EA activation at 1000 molar ratio relative to TPA; design: scale not given: the % may be the effect or the level left; details: human gammaherpesvirus 4; in short: as §2
Raji [6] = assay: Inhibition of 12-O-tetradecanoylphorbol-13-acetate induced EBV-early antigen activation in human Raji cells assessed as EA activation at 500 molar ratio relative to TPA; design: scale not given: the % may be the effect or the level left; details: human gammaherpesvirus 4; in short: as §2
[7] = Cytotoxicity against human Raji cells assessed as cell viability at 500 molar ratio; details: read-out: Activity; in short: as §1
[8] = Cytotoxicity against human Raji cells assessed as cell viability at 10 molar ratio; details: read-out: Activity; in short: as §1

Compound | viability at 1000 molar ratio [1] | Activity (Raji [2]) | viability at 100 molar ratio [3] | Activity (Raji [4]) | Activity (Raji [5]) | Activity (Raji [6]) | viability at 500 molar ratio [7] | viability at 10 molar ratio [8]
CC(=O)O[C@@H]1[C@@H]2[C@@H](OC(C)=O)[C@]3(OC2(C)C)[C@H](C)CC[C@H](OC(C)=O)[C@@]3(C)[C@H]1OC(=O)c1ccccc1 | 70% | 100% | > 80% | 90.6% | 15.3% | 52.8% | > 80% | > 80%
CC(=O)O[C@H]1C[C@@H](C)[C@@]23C[C@@H](C[C@H](OC(=O)/C=C/c4ccccc4)[C@]2(C)[C@H]1OC(C)=O)C(C)(C)O3 | 70% | 100% | > 80% | 89.4% | 25.6% | 63.1% | > 80% | > 80%
CC(=O)O[C@H]1C[C@@H](C)[C@@]23C[C@@H](C[C@H](OC(=O)/C=C/c4ccccc4)[C@]2(C)[C@H]1O)C(C)(C)O3 | 70% | 100% | > 80% | 86.4% | 0% | 41.6% | > 80% | > 80%
CC(=O)O[C@H]1CC[C@@H](C)[C@]23OC(C)(C)[C@H](C[C@H](OC(=O)c4ccccc4)[C@]12C)[C@H]3OC(=O)c1ccccc1 | 70% | 100% | > 80% | 100% | 53.6% | 84.6% | > 80% | > 80%
CC(=O)O[C@H]1C[C@@H](C)[C@]23OC(C)(C)[C@H](C[C@H](OC(=O)c4ccccc4)[C@]2(C)[C@H]1OC(C)=O)[C@H]3OC(C)=O | 70% | 100% | > 80% | 92.9% | 34.2% | 65.9% | > 80% | > 80%
CC(=O)O[C@H]1CC[C@@H](C)[C@]23OC(C)(C)[C@H](C[C@H](OC(=O)c4ccccc4)[C@]12C)[C@H]3OC(C)=O | 70% | 100% | > 80% | 92.1% | 26.2% | 47.9% | > 80% | > 80%
CC(=O)O[C@@H]1[C@H]2[C@@H](O)[C@@H](OC(=O)c3ccccc3)[C@]3(C)[C@@H](OC(=O)c4ccccc4)CC[C@@H](C)[C@@]13OC2(C)C | 60% | 100% | > 80% | 81.1% | 0% | 39.3% | > 80% | > 80%
